In the library only some 1.5% were active in any assay of this set; here they are far more common.
Runt-SMMHC FRET – inhibitors of RUNX1 Runt–CBFb-SMMHC binding, primary screen, biochemical, FRET, Cerulean-Runt, Venus-CBFb-SMMHC, uHTS | Runt-related transcription factor 1 (Homo sapiens) + Core-binding factor subunit beta … | Cerulean-Runt/Venus-CBFb-SMMHC FRET ratio 530/480, 1 h | inhibition, % at 20 µM | 220,000 tested, 0.74% active | AID 1434, 2008;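 active = mean inhibition across duplicate retests at 20 µM reaching about 50%, limit read from the data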;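 note: inhibitors lower the FRET ratio by blocking Runt binding to CBFb-SMMHC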
Target sequence (Q01196 whole entry, looked up): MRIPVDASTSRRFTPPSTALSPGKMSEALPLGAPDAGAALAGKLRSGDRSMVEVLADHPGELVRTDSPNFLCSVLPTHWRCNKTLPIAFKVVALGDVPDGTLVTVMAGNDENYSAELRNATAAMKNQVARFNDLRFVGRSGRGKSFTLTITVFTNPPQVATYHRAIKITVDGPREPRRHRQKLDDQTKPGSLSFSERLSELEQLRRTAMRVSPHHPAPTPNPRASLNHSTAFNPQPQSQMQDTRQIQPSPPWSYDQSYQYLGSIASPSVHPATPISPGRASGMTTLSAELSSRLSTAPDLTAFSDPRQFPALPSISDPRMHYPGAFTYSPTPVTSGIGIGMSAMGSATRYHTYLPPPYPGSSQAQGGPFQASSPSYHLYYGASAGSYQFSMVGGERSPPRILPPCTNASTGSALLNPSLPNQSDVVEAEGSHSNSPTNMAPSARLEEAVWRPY
Target sequence (Q13951 whole entry, looked up): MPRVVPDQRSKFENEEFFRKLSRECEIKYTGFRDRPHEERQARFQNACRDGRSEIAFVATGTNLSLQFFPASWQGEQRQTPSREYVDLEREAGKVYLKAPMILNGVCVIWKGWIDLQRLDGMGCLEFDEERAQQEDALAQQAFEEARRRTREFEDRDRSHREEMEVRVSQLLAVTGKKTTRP
Runt-CBFb FRET – inhibitors of RUNX1 Runt–CBFb binding, primary screen, biochemical, FRET, Cerulean-Runt, Venus-CBFb, uHTS. AID 1496, 2009. 220,000 tested, 0.46% active. Cerulean-Runt/Venus-CBFb FRET ratio 530/480, 1 h. Runt-related transcription factor 1 (Homo sapiens) + Core-binding factor subunit beta …. inhibition, % at 20 µM;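 active = inhibition over about 50% at 20 µM in the single-dose screen, limit read from the data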
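Measured by: fluorescence energy transfer, 422 nm excitation, 530/480 nm emission; Assay system: Cerulean-Runt domain; Medium: Tris pH 7.5 buffer with BSA; Measure: loss of energy transfer signal; Controls: 5 µM unlabeled CBFb as full-inhibition high control; Incubation: protein complex preformed 1 h, compound exposure 1 h, room temperature, dark.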
Hck-Nef inh – inhibitors of Nef-activated human Hck kinase, primary screen, biochemical, Z-Lyte FRET, 384-well, Hck-YEEI; Tyrosine-protein kinase HCK (Homo sapiens), P08631; Recombinant Hck-YEEI plus Nef, Z-Lyte FRET kinase assay; inhibition, % at 20 µM; 220,000 tested, 0.68% active;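 active = Hck-Nef kinase inhibition above about 50%, limit read from the data; inactive = inhibition below that limit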
RanGTP-Impb inh – inhibitors of RanGTP-importin-beta interaction, primary screen, biochemical, FRET, CFP-Ran, YFP-importin-beta, homogeneous; cell-free CFP-Ran/YFP-importin-beta FRET ratio; AID 2216, 2009; Ran GTPase (GTP-bound) - importin-beta complex; 300,000 tested, 1.1% active; inhibition, % (concentration not given with the values);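 active = more than half of the replicate wells show a fall in the fluorescence ratio signal beyond about 16%, limit read from the data, passing the limit was not always enough; inconclusive = exactly half of the replicate wells pass the set limit; inactive = fewer than half of replicates pass the limit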
CaV13 FRET inh – Primary screen for inhibitors of IQ motif and Ca2+-dependent inactivation inhibitor domain binding in CACNA1D, Förster resonance energy transfer in living cells, …; HEK cells, CFP/YFP FRET ICDI-IQ, plate reader, 10 min; percent FRET-ratio fall versus neutral wells; inhibition, % at 12.3 µM; 340,000 tested, 0.098% active;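 active = mean replicate inhibition of at least 30% and at least 1% of replicates passing that level; inconclusive = only one of the two criteria is met; inactive = neither criterion is met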
Hck Nef conf – retest of Hck:Nef kinase inhibitor hits, confirmation, biochemical, Z-Lyte FRET, 384-well, p-Tyr peptide counterscreen; calls only at 10 µM; 1,300 tested, 28% active; Recombinant Hck-YEEI:Nef, Z-Lyte FRET kinase assay; shares compounds with Hck-Nef inh; AID 463188, 2010;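 active = average inhibition of at least 50%, with Z-scores no higher than 3 in both the phospho-tyrosine peptide and fluorescence counterscreens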
A number is an active result; i = inactive; ? = inconclusive; nt = no result given; + = active, no number.

SMILES | Runt-SMMHC FRET | Runt-CBFb FRET | Hck-Nef inh | RanGTP-Impb inh | CaV13 FRET inh | Hck Nef conf
C(=N\NCc1ccccc1)/c1ccc2ncccc2c1 | i | i | i | i | i | nt
Cn1c(=O)[nH]c(=O)c2c1nc(N1CCCCC1)n2C/C=N/Nc1ccc(C(=O)O)cc1 | i | i | i | i | i | nt
C(=N\NCc1ccccc1)/c1ccc2nccnc2c1 | i | i | 68 | i | i | +
Cc1cc(/C=C2\NC(=O)NC2=O)c(C)n1-c1cccnc1 | i | i | 52.2 | i | i | i
O=C(Nc1cccc(-c2nc3cccnc3s2)c1)c1ccc(Cl)nc1 | i | i | 87.4 | i | i | i
Cc1ccc(C(=O)Nc2cccc(C(F)(F)F)c2)cc1NC(=O)c1ccno1 | i | i | 74.9 | i | i | +
Cn1cnc2c(N/N=C/c3cccs3)ncnc21 | i | i | 68.3 | ? | i | +
COc1cc(-c2ccc(Nc3ccccc3C(=O)O)c(OC)c2)ccc1Nc1ccccc1C(=O)O | i | i | 94 | nt | i | +
COc1cc(NS(=O)(=O)c2ccc(NC(=S)NC(=O)c3sc4ccccc4c3Cl)cc2)nc(OC)n1 | i | i | 62.9 | i | i | +
Cc1ccc(C(=O)Nc2cccc(C(F)(F)F)c2)cc1Nc1ncnc2nc[nH]c12 | i | i | 55.2 | i | i | i
CCN1CCc2c(sc(NC(=O)c3ccc(S(=O)(=O)N4CCOCC4)cc3)c2C(N)=O)C1 | i | i | i | ? | i | nt
CCC1=NN(C(=O)Cc2ccccc2)C(O)(c2ccncc2)C1 (stereo unspecified) | i | i | i | i | i | nt
Cn1c(=O)cc(Nc2ccccc2)[nH]c1=O | nt | nt | nt | ? | i | nt
CCC(=O)Nc1sc2c(c1C(N)=O)CCN(Cc1ccccc1)C2 | nt | nt | nt | 134 | 48 | nt
CC1CCCC(NC(=O)COC(=O)COc2ccc(Cl)cc2)C1C (stereo unspecified) | i | i | i | i | i | nt
Cc1cccc2sc(NC(=O)CN3C(=O)NC4(CCCC4)C3=O)nc12 | nt | nt | nt | i | nt | nt
COc1cc2cc(C)nc(Cc3cccc4ccccc34)c2cc1OC | i | i | i | i | i | nt
Cc1cc(C)n(CC(=O)NC2C(=O)N3C(C(=O)O)=C(CSc4nnc(C)s4)CSC23)n1 (stereo unspecified) | i | i | i | nt | i | nt
COC(=O)c1c(NC(=O)COC(=O)c2ccc(NC(=O)CC#N)cc2)sc2c1CCCCC2 | i | i | 113.0 | i | i | +
C=CCn1c(O)c(N=NC(=S)Nc2ccccc2F)c2ccccc21 | i | i | i | i | i | nt
O=C(CCNC(=O)c1ccccc1Cl)Nc1ccc(S(=O)(=O)Nc2nccs2)cc1 | nt | nt | nt | nt | i | nt
NN1C(=O)/C(=C\c2ccco2)SC1=S | i | i | 78 | i | i | i
COc1nc(Nc2nc3ccccc3c(=O)[nH]2)nc2ccc(C)cc12 | i | i | 74.8 | i | i | i
O=C1Nc2ccc(S(=O)(=O)NCC3CCCO3)c3cccc1c23 (stereo unspecified) | i | i | i | i | i | nt
O=c1[nH]c(=S)[nH]c2nc(-c3ccccc3)cnc12 | nt | nt | nt | i | i | nt
SMILES | Runt-SMMHC FRET | Runt-CBFb FRET | Hck-Nef inh | RanGTP-Impb inh | CaV13 FRET inh | Hck Nef conf
CC/C=C/C(=O)N1CC2(CC(c3cccc(NC(=O)CC(c4ccccc4)c4ccccc4)c3)=NO2)C[C@@H]1C(N)=O (stereo partly specified) | i | i | 52.8 | i | i | i
Cn1cc(/C=C(\C#N)C(=O)Nc2cccc([N+](=O)[O-])c2)c2ccccc21 | i | nt | 61.6 | i | i | i
CC(C)C[C@H](CO)Nc1nc(Nc2cccc(Cl)c2)c2ncn(C(C)C)c2n1 | i | i | 106 | i | i | +
CC1(CN2CCCC2)CCC(NC(=O)C(c2ccccc2)c2ccccc2)C(C)(C)O1 (stereo unspecified) | nt | nt | nt | nt | i | nt
O=C(COc1ccc2ccccc2c1)Nc1cccc2c1C(=O)NC2=O | i | i | 60 | i | nt | nt
CCc1c(C)c(C#N)c2nc3ccccc3n2c1NC | nt | nt | nt | i | i | nt
O=C(O)c1ccc2c(c1)C(=O)/C(=C\c1ccco1)C2=O | i | i | 61.4 | i | i | +
CC1=C(C#N)c2nc(N)c(C#N)c(C)c2/C1=C\c1ccc(-c2ccccc2C(=O)O)o1 | i | i | 61 | i | i | i
COC(=O)c1ccc2nc(NC(=O)C3CC3)sc2c1 | nt | nt | nt | i | i | nt
N#C/C(=C\c1coc2ccc(O)cc2c1=O)C(=O)Nc1nc2ccccc2s1 | i | i | 63.7 | i | i | i
CCN(CC)c1ccc2cc(NC(=O)CCC(=O)O)c(=O)oc2c1 | 62.6 | i | i | 136.0 | i | nt
CCOc1ccc(N(C)S(=O)(=O)c2cc(-c3cc(C)no3)ccc2C(C)C)cc1 | nt | nt | nt | i | i | nt
N#C/C(=C\c1coc2ccccc2c1=O)C(N)=S | i | i | i | i | i | nt
C=Cn1c(N2CCOCC2)nc2c1c(=O)[nH]c(=O)n2C | i | i | i | i | i | nt
CCOCCCNC(=S)N1CCC(C(=O)c2ccc3c(c2)OCCO3)CC1 | i | i | i | i | i | nt
CN(CC(=O)NCCc1ccc(S(N)(=O)=O)cc1)CC(=O)Nc1ccccc1Cl | nt | nt | nt | nt | i | nt
CCN1CCCc2cc(CN(CCN3CCOCC3)C(=S)Nc3ccc(OC)cc3)ccc21 | i | i | 54 | i | i | i
CCOC(=O)Cc1csc(NS(=O)(=O)c2ccc(F)cc2)n1 | i | i | i | i | nt | nt
CC(=O)N1c2ccc(S(=O)(=O)N3CCCCC3)cc2CC1C(=O)Nc1ccccc1C(F)(F)F (stereo unspecified) | nt | nt | nt | i | i | nt
COc1ccc(CN(C(=O)CSc2nnc(-c3ccc(F)cc3)o2)c2ccc(F)cc2)cc1 | i | i | 76.8 | i | i | i
COc1ccc(-c2noc(CCN3C(=O)c4ccccc4C3=O)n2)cc1OC | i | i | i | i | i | nt
O=C(N=Nc1c(O)[nH]c2ccccc12)c1cc(NS(=O)(=O)c2cccs2)cc(NS(=O)(=O)c2cccs2)c1 | i | i | 88.1 | i | i | +
Cc1cnc(CN(C)Cc2c(C(=O)N3CCc4ccccc4C3)nc3ccc(Cl)cn23)[nH]1 | i | i | i | i | i | nt

Source: PubChem
